Laboratory results as given in ChEMBL document CHEMBL3826896, “Synthesis of lignan conjugates via cyclopropanation: Antimicrobial and antioxidant studies” (Bioorg Med Chem Lett, 2016).
Converted amounts (≈) assume the structure as drawn.

Key:
[1] = system: Staphylococcus aureus; test: Antimicrobial activity against Staphylococcus aureus after 24 hrs by broth dilution method; format: functional
Method in brief: (§1)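 MIC by broth dilution in triplicate, reported as mean ± SD. Panel: bacteria S. aureus, S. pyogenes, E. coli; fungi C. neoformans, A. niger, A. flavus. Ciprofloxacin served as positive control for bacteria and nystatin for fungi. DMSO was the solvent and solvent control.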

[2] = system: Streptococcus pyogenes; test: Antimicrobial activity against Streptococcus pyogenes after 24 hrs by broth dilution method; format: functional; method in brief: as §1
[3] = system: Escherichia coli; test: Antimicrobial activity against Escherichia coli after 24 hrs by broth dilution method; format: functional; method in brief: as §1
[4] = system: Cryptococcus neoformans; test: Antimicrobial activity against Cryptococcus neoformans after 72 hrs by broth dilution method; format: functional; method in brief: as §1
[5] = system: Aspergillus niger; test: Antimicrobial activity against Aspergillus niger after 72 hrs by broth dilution method; format: functional; method in brief: as §1
[6] = system: Aspergillus flavus; test: Antimicrobial activity against Aspergillus flavus after 72 hrs by broth dilution method; format: functional; method in brief: as §1
[7] = Antioxidant activity assessed as DPPH radical scavenging activity at 20 ug/ml after 20 mins by spectrophotometry relative to control; format: physicochemical
Method in brief: (§2)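 Radical scavenging measured in vitro by DPPH and by hydroxyl radical scavenging assays. Each run in triplicate at five concentrations, reported as mean ± SD of three replicates.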

[8] = Antioxidant activity assessed as DPPH radical scavenging activity at 40 ug/ml after 20 mins by spectrophotometry relative to control; format: physicochemical; method in brief: as §2
[9] = Antioxidant activity assessed as DPPH radical scavenging activity at 60 ug/ml after 20 mins by spectrophotometry relative to control; format: physicochemical; method in brief: as §2
[10] = Antioxidant activity assessed as DPPH radical scavenging activity at 80 ug/ml after 20 mins by spectrophotometry relative to control; format: physicochemical; method in brief: as §2
[11] = Antioxidant activity assessed as DPPH radical scavenging activity at 100 ug/ml after 20 mins by spectrophotometry relative to control; format: physicochemical; method in brief: as §2
[12] = Antioxidant activity assessed as hydroxyl radical scavenging activity at 20 ug/ml after 60 mins relative to control; format: physicochemical; conditions: 1 h; method in brief: as §2
[13] = Antioxidant activity assessed as hydroxyl radical scavenging activity at 40 ug/ml after 60 mins relative to control; format: physicochemical; conditions: 1 h; method in brief: as §2
[14] = Antioxidant activity assessed as hydroxyl radical scavenging activity at 60 ug/ml after 60 mins relative to control; format: physicochemical; conditions: 1 h; method in brief: as §2
[15] = Antioxidant activity assessed as hydroxyl radical scavenging activity at 80 ug/ml after 60 mins relative to control; format: physicochemical; conditions: 1 h; method in brief: as §2
[16] = Antioxidant activity assessed as hydroxyl radical scavenging activity at 100 ug/ml after 60 mins relative to control; format: physicochemical; conditions: 1 h; method in brief: as §2

| Molecule | MIC [1] | MIC [2] | MIC [3] | MIC [4] | MIC [5] | MIC [6] | Activity [7] | Activity [8] | Activity [9] | Activity [10] | Activity [11] | Activity [12] | Activity [13] | Activity [14] | Activity [15] | Activity [16] |
| --- | --- | --- | --- | --- | --- | --- | --- | --- | --- | --- | --- | --- | --- | --- | --- | --- |
| CCOC(=O)[C@@H]1CC(=O)c2sccc2[C@H]1c1ccc(OCC)cc1 | 75 µg/mL (≈ 218 µM) | 50 µg/mL (≈ 145 µM) | 50 µg/mL (≈ 145 µM) | 25 µg/mL (≈ 72.6 µM) | 75 µg/mL (≈ 218 µM) | 100 µg/mL (≈ 290 µM) | 17.08% | 18.54% | 22.87% | 25.43% | 28.96% | 15.43% | 19.76% | 26.98% | 34.13% | 37.99% |
| CCOC(=O)C1C(C(=O)c2cccs2)C1c1ccc(OC)cc1 (configuration not stated) | 50 µg/mL (≈ 151 µM) | 50 µg/mL (≈ 151 µM) | 50 µg/mL (≈ 151 µM) | 50 µg/mL (≈ 151 µM) | 100 µg/mL (≈ 303 µM) | 100 µg/mL (≈ 303 µM) |  |  |  |  |  |  |  |  |  |  |
| O=C1O[C@H]([C@@H](O)CO)C(O)=C1O [ASCORBIC ACID] |  |  |  |  |  |  | 15.08% | 16.87% | 21.98% | 24.25% | 28.65% |  |  |  |  |  |
| CCOC(=O)[C@@H]1CC(=O)c2sccc2[C@H]1c1ccc(OC)c(OC)c1 | 50 µg/mL (≈ 139 µM) | 50 µg/mL (≈ 139 µM) | 25 µg/mL (≈ 69.4 µM) | 25 µg/mL (≈ 69.4 µM) | 25 µg/mL (≈ 69.4 µM) | 50 µg/mL (≈ 139 µM) | 14.65% | 14.76% | 20.93% | 22.87% | 25.54% | 12.23% | 16.64% | 24.07% | 30.37% | 34.02% |
| CCOC(=O)C1C(C(=O)c2cccs2)C1c1ccc(OC)cc1OC (configuration not stated) | 25 µg/mL (≈ 69.4 µM) | 25 µg/mL (≈ 69.4 µM) | 25 µg/mL (≈ 69.4 µM) | 25 µg/mL (≈ 69.4 µM) | 50 µg/mL (≈ 139 µM) | 50 µg/mL (≈ 139 µM) |  |  |  |  |  |  |  |  |  |  |
| NYSTATIN |  |  |  | 25 µg/mL | 50 µg/mL | 50 µg/mL |  |  |  |  |  |  |  |  |  |  |
| CCOC(=O)C1C(C(=O)c2cccs2)C1c1ccc(OCC)cc1 (configuration not stated) | 12.5 µg/mL (≈ 36.3 µM) | 25 µg/mL (≈ 72.6 µM) | 25 µg/mL (≈ 72.6 µM) | 12.5 µg/mL (≈ 36.3 µM) | 12.5 µg/mL (≈ 36.3 µM) | 25 µg/mL (≈ 72.6 µM) |  |  |  |  |  |  |  |  |  |  |
| CCOC(=O)[C@@H]1CC(=O)c2sccc2[C@H]1c1ccccc1OC | 25 µg/mL (≈ 75.7 µM) | 50 µg/mL (≈ 151 µM) | 50 µg/mL (≈ 151 µM) | 25 µg/mL (≈ 75.7 µM) | 25 µg/mL (≈ 75.7 µM) | 50 µg/mL (≈ 151 µM) | 10.76% | 13.54% | 17.76% | 19.65% | 21.65% | 11.87% | 15.98% | 22.76% | 29.77% | 31.56% |
| COc1ccc(O)c(C(C)(C)C)c1.COc1ccc(O)cc1C(C)(C)C [BUTYLATED HYDROXYANISOLE] |  |  |  |  |  |  |  |  |  |  |  | 13.87% | 17.95% | 25.58% | 32.03% | 36.87% |
| CCOC(=O)[C@@H]1CC(=O)c2sccc2[C@H]1c1ccc(OC)cc1 | 50 µg/mL (≈ 151 µM) | 25 µg/mL (≈ 75.7 µM) | 50 µg/mL (≈ 151 µM) | 50 µg/mL (≈ 151 µM) | 25 µg/mL (≈ 75.7 µM) | 50 µg/mL (≈ 151 µM) | 15.02% | 16.71% | 20.31% | 23.92% | 26.22% | 13.03% | 17.98% | 24.76% | 30.98% | 34.09% |
| CCOC(=O)[C@@H]1CC(=O)c2sccc2[C@H]1c1ccc(OC)cc1OC | 50 µg/mL (≈ 139 µM) | 50 µg/mL (≈ 139 µM) | 75 µg/mL (≈ 208 µM) | 50 µg/mL (≈ 139 µM) | 100 µg/mL (≈ 277 µM) | 75 µg/mL (≈ 208 µM) | 9.76% | 11.76% | 14.98% | 18.64% | 20.76% | 10.05% | 12.76% | 19.87% | 23.87% | 26.82% |
| CCOC(=O)C1C(C(=O)c2cccs2)C1c1cc(OC)cc(OC)c1 (configuration not stated) | 50 µg/mL (≈ 139 µM) | 75 µg/mL (≈ 208 µM) | 75 µg/mL (≈ 208 µM) | 50 µg/mL (≈ 139 µM) | 50 µg/mL (≈ 139 µM) | 75 µg/mL (≈ 208 µM) |  |  |  |  |  |  |  |  |  |  |
| CCOC(=O)[C@@H]1CC(=O)c2sccc2[C@H]1c1cc(OC)cc(OC)c1 | 12.5 µg/mL (≈ 34.7 µM) | 25 µg/mL (≈ 69.4 µM) | 12.5 µg/mL (≈ 34.7 µM) | 12.5 µg/mL (≈ 34.7 µM) | 25 µg/mL (≈ 69.4 µM) | 25 µg/mL (≈ 69.4 µM) | 18.56% | 19.97% | 24.76% | 27.43% | 31.54% | 16.76% | 20.65% | 29.65% | 36.32% | 41.5% |
| O=C(O)c1cn(C2CC2)c2cc(N3CCNCC3)c(F)cc2c1=O [CIPROFLOXACIN] |  | 50 µg/mL (≈ 151 µM) | 25 µg/mL (≈ 75.4 µM) |  |  |  |  |  |  |  |  |  |  |  |  |  |
| CCOC(=O)C1C(C(=O)c2cccs2)C1c1ccccc1OC (configuration not stated) | 50 µg/mL (≈ 151 µM) | 100 µg/mL (≈ 303 µM) | 75 µg/mL (≈ 227 µM) | 75 µg/mL (≈ 227 µM) | 75 µg/mL (≈ 227 µM) | 25 µg/mL (≈ 75.7 µM) |  |  |  |  |  |  |  |  |  |  |
| CCOC(=O)C1C(C(=O)c2cccs2)C1c1ccc(OC)c(OC)c1 (configuration not stated) | 25 µg/mL (≈ 69.4 µM) | 50 µg/mL (≈ 139 µM) | 25 µg/mL (≈ 69.4 µM) | 25 µg/mL (≈ 69.4 µM) | 25 µg/mL (≈ 69.4 µM) | 50 µg/mL (≈ 139 µM) |  |  |  |  |  |  |  |  |  |  |
